Measured values as given in ChEMBL document CHEMBL1138320, “Discovery of potent & selective inhibitors of activated thrombin-activatable fibrinolysis inhibitor for the treatment of thrombosis” (J Med Chem, 2007).

Key:
Carboxypeptidase B2 = molecular target: T1, Carboxypeptidase B2 (Homo sapiens, UniProt Q96IY4); assay: Inhibition of human TAFIa
T1 sequence (Q96IY4 whole entry): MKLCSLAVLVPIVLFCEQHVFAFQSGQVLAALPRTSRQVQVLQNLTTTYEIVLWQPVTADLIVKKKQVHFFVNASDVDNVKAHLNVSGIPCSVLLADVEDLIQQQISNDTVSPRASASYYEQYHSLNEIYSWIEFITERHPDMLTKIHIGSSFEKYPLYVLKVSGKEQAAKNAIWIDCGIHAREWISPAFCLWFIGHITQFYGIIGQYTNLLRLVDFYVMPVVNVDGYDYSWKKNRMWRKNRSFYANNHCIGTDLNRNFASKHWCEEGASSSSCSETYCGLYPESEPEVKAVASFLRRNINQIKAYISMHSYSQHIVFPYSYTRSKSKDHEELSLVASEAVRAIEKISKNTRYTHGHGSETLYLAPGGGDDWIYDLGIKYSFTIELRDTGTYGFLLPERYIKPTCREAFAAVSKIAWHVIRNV

[1] = molecular target: T2, Carboxypeptidase N catalytic chain (Homo sapiens, UniProt P15169); assay: Inhibition of human plasma carboxypeptidase N; format: cell-free
T2 sequence (P15169 whole entry): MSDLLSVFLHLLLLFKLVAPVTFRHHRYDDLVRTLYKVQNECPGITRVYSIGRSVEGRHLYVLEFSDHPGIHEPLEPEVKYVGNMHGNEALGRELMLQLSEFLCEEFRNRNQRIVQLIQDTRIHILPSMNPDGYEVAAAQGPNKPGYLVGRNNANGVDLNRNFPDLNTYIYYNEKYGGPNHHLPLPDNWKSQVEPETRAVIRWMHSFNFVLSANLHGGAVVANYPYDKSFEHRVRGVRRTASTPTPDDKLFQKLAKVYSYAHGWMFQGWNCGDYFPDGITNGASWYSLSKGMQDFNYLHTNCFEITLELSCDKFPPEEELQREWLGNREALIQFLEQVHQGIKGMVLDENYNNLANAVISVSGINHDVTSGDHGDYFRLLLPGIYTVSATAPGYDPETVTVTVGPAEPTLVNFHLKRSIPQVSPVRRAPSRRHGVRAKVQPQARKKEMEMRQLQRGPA

Carboxypeptidase B = molecular target: T3, Carboxypeptidase B (Sus scrofa, UniProt P09955); assay: Inhibition of porcine pancreatic carboxypeptidase B
T3 sequence (P09955 whole entry): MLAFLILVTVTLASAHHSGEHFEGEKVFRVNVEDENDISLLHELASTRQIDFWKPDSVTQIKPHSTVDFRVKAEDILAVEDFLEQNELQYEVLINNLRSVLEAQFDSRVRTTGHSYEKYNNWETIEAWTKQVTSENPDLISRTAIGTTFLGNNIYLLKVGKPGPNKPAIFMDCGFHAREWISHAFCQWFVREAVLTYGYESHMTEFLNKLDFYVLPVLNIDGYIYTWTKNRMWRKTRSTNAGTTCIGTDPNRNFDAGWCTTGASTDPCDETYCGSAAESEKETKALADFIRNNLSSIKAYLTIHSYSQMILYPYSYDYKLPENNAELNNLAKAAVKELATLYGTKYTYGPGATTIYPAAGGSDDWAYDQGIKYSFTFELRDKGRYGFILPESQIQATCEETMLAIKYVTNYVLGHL

[2] = Hydrophilicity, log D of the compound; format: physicochemical; settings: octanol/water
[3] = Plasma clearance in dog at 0.6 mg/kg, iv; format: ADME, organism-based, Canis lupus familiaris; parameters: dose 0.6 mg/kg, route intravenous
Summary of the method: (§1)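 Single iv bolus of 0.6 mg/kg given to a dog. Total plasma clearance, volume of distribution and terminal elimination half-life were derived from the plasma pharmacokinetics.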

[4] = Volume of distribution in dog at 0.6 mg/kg, iv; format: ADME, organism-based, Canis lupus familiaris; parameters: dose 0.6 mg/kg, route intravenous; settings: in vivo, read-out: Vdss; summary of the method: as §1
[5] = Renal elimination in dog at 0.6 mg/kg, iv by urinary excretion studies; format: ADME, organism-based, Canis lupus familiaris; parameters: dose 0.6 mg/kg, route intravenous; settings: urine, read-out: Activity
Summary of the method: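 Urinary excretion study in a dog after an iv dose. Unchanged drug recovered in the urine was quantified as a percentage of the dose.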

[6] = Terminal elimination in dog at 0.6 mg/kg, iv; format: ADME, organism-based, Canis lupus familiaris; parameters: dose 0.6 mg/kg, route intravenous; settings: in vivo; summary of the method: as §1
[7] = Bioavailability in dog at 1 mg/kg, po; format: ADME, organism-based, Canis lupus familiaris; settings: in vivo
Summary of the method: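 Oral dosing at 1 mg/kg in dog for pharmacokinetic studies. Oral bioavailability was derived relative to iv dosing.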

[8] = Bioavailability in rat; format: ADME, organism-based; settings: in vivo
[9] = Oral bioavailability in human; format: ADME, organism-based; settings: in vivo
Summary of the method: (§2)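 Human pharmacokinetics after iv and oral dosing. Oral bioavailability and Tmax were determined, including with and without co-administration with food.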

[10] = Tmax in human; format: ADME, organism-based; settings: in vivo; summary of the method: as §2
Oryctolagus cuniculus [11] = assay: Antithrombotic efficacy in anesthetized rabbit assessed as inhibition of thrombus formation at 800 nM relative to control; format: functional
Summary of the method: (§3)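 Anesthetized rabbits given compound by iv infusion to reach projected free plasma levels of about 8, 80 or 800 nM. Thrombus weight (thrombus formation) was compared with vehicle-treated animals. t-PA at 10 µg/kg/min served as comparator. Group sizes were n = 3–6, with vehicle n = 5–13.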

Oryctolagus cuniculus [12] = assay: Inhibition of thrombus weight in iv dosed anesthetized rabbit at 80 nM relative to control; format: functional; summary of the method: as §3
[13] = Selectivity for bovine pancreatic carboxypeptidase A over porcine pancreatic carboxypeptidase B

Q: For NCCN[C@@H](Cc1cn(Cc2ccccc2)cn1)C(=O)O, which Ki (Carboxypeptidase B2) is on record?
A: The Ki was 269 nM.

Q: With NCCN[C@@H](Cc1c[nH]cn1)C(=O)O as the molecule, how does the Ki [1] read?
A: Its Ki is greater than 10000 nM.

Q: With CC(C)Cn1cnc(C[C@H](NCCN)C(=O)O)c1 as the molecule, how does the Ki (Carboxypeptidase B2) read?
A: The Ki was 100 nM.

Q: Which Ki (Carboxypeptidase B2) does the source give for CCCCCn1cnc(C[C@H](NCCN)C(=O)O)c1 here?
A: Its Ki is 160 nM.

Q: With NCCCC(Cc1c[nH]cn1)C(=O)O (racemic) as the molecule, how does the Ki (Carboxypeptidase B2) read?
A: Its Ki is 140 nM.

Q: Which Ki (Carboxypeptidase B) does the source give for NC(N)=NCCCC(CS)C(=O)O (racemic) here?
A: Its Ki is 0.42 nM.

Q: What about the Ki (Carboxypeptidase B2) of the same molecule?
A: The Ki was 4 nM.

Q: And the Ki [1]?
A: The Ki was 2 nM.

Q: Which Ki (Carboxypeptidase B2) does the source give for NCCN[C@@H](Cc1cn(CCCO)cn1)C(=O)O here?
A: The Ki was 111 nM.

Q: For CCCn1cnc(CC(CCCN)C(=O)O)c1 (racemic), which Ki (Carboxypeptidase B2) is on record?
A: The Ki was 46 nM.

Q: With CCCn1cnc(C[C@H](NCCN)C(=O)O)c1 as the molecule, how does the Ki (Carboxypeptidase B2) read?
A: Its Ki is 84 nM.

Q: With CCn1cnc(C[C@H](NCCN)C(=O)O)c1 as the molecule, how does the Ki (Carboxypeptidase B2) read?
A: The Ki was 250 nM.

Q: Which Ki (Carboxypeptidase B2) does the source give for CCCn1cnc(C[C@@H](CCCN)C(=O)O)c1 here?
A: The Ki was greater than 700 nM.

Q: Which Ki (Carboxypeptidase B2) does the source give for CCCCn1cnc(C[C@H](NCCN)C(=O)O)c1 here?
A: The Ki was 70 nM.

Q: For NCCN[C@H](Cc1c[nH]cn1)C(=O)O, which Ki (Carboxypeptidase B2) is on record?
A: The Ki was 17000 nM.

Q: For CCCn1cnc(C[C@H](CCCN)C(=O)O)c1 [UK-396,082], which Ki (Carboxypeptidase B2) is on record?
A: The Ki was 10 nM.

Q: What about the logD [2] of the same molecule?
A: The logD was -2.8.

Q: And the clearance [3]?
A: Its clearance is 3.1 mL/min/kg.

Q: And the Vd [4]?
A: The Vd was 0.35 L/kg.

Q: And the dose excreted [5]?
A: The dose excreted was 96%.

Q: And the half-life [6]?
A: The half-life was 84 min.

Q: And the bioavailability [7]?
A: Its bioavailability is 42%.

Q: What about the bioavailability [8] of the same molecule?
A: The bioavailability was 20%.

Q: And the bioavailability [9]?
A: The bioavailability was 23%.

Q: What about the Tmax [10] of the same molecule?
A: The Tmax was 4 h.

Q: And the Inhibition (Oryctolagus cuniculus [11])?
A: Its Inhibition is 36%.

Q: And the Inhibition (Oryctolagus cuniculus [12])?
A: Its Inhibition is 37%.

Q: Which Ki (Carboxypeptidase B2) does the source give for NCCN[C@@H](Cc1cn(CC2CCC2)cn1)C(=O)O here?
A: The Ki was 124 nM.

Q: With Cn1cnc(C[C@H](NCCN)C(=O)O)c1 as the molecule, how does the Ki (Carboxypeptidase B2) read?
A: The Ki was 235 nM.

Q: For O=C(O)C(CS)Cc1ccccc1 (racemic), which Selectivity ratio [13] is on record?
A: The Selectivity ratio was greater than 10000.

Q: Which Ki (Carboxypeptidase B2) does the source give for NCCCC(CS)C(=O)O (racemic) here?
A: The Ki was 300 nM.

Q: Which Ki (Carboxypeptidase B2) does the source give for NCCN[C@@H](Cc1cn(CCc2ccccc2)cn1)C(=O)O here?
A: The Ki was 140 nM.

Q: Which Ki (Carboxypeptidase B2) does the source give for CC(C)n1cnc(C[C@H](NCCN)C(=O)O)c1 here?
A: The Ki was 430 nM.
